Measured values as given in ChEMBL document CHEMBL1148782, “Inhibitors of tumor progression loci-2 (Tpl2) kinase and tumor necrosis factor alpha (TNF-alpha) production: selectivity and in vivo antiinflammatory activity of novel 8-substituted-4-anilino-6-aminoquinoline-3-carbonitriles” (J Med Chem, 2007).
≈ marks a conversion by molar mass, not a printed value.

Key:
Monocyte = assay: Inhibition of LPS-stimulated TNFalpha production in monocytes; format: functional, Homo sapiens
Blood = assay: Inhibition of LPS-stimulated TNFalpha production in human blood; format: functional
[1] = target: Mitogen-activated protein kinase kinase kinase 8 (Homo sapiens, UniProt P41279); assay: Inhibition of Tpl2 by ELISA
[2] = target: Mitogen-activated protein kinase 14 (Homo sapiens, UniProt Q16539); assay: Inhibition of p38alpha
[3] = target: Protein kinase C alpha type (Homo sapiens, UniProt P17252); assay: Inhibition of PKCalpha
[4] = target: cAMP-dependent protein kinase (PKA) (Homo sapiens, UniProt P22694+P17612+P22612); assay: Inhibition of PKA; format: protein assay
[5] = target: MAP kinase-activated protein kinase 2 (Homo sapiens, UniProt P49137); assay: Inhibition of MK2
[6] = target: Proto-oncogene tyrosine-protein kinase Src (Homo sapiens, UniProt P12931); assay: Inhibition of Src
[7] = target: Ribosomal protein S6 kinase beta-1 (Homo sapiens, UniProt P23443); assay: Inhibition of S6K
[8] = Plasma clearance in Sprague-Dawley rat at 5 mg/kg, iv; format: ADME, organism-based; set-up: dose 5 mg/kg, route intravenous
Procedure, shortened: (§1)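 Female Sprague-Dawley rats were dosed by the iv or oral route. Parameters are reported as means of individual-animal pharmacokinetic values.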

[9] = Volume of distribution at steady state in Sprague-Dawley rat at 5 mg/kg, iv; format: ADME, organism-based; set-up: dose 5 mg/kg, route intravenous; settings: in vivo, read-out: Vss; procedure, shortened: as §1
[10] = Half life in Sprague-Dawley rat at 5 mg/kg, iv; format: ADME, organism-based; set-up: dose 5 mg/kg, route intravenous; settings: in vivo; procedure, shortened: as §1
[11] = Permeability at pH 7.4 by PAMPA method; format: ADME; settings: read-out: permeability
Procedure, shortened: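 Passive permeability was measured by high-resolution PAMPA at pH 7.4.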

Cytochrome P450 3A4 = Cytochrome P450 3A4 (Homo sapiens, UniProt P08684)
CaM kinase II = CaM kinase II (Homo sapiens, UniProt Q13557+Q13555+Q13554+Q9UQM7)
physchem = settings: buffer, pH 7.4
Rattus norvegicus [12] = assay: AUC (0 to infinity) in Sprague-Dawley rat at 25 mg/kg, po; format: ADME, organism-based, Plasma; set-up: dose 25 mg/kg, route oral; settings: in vivo; procedure, shortened: as §1
[13] = Half life in Sprague-Dawley rat at 25 mg/kg, po; format: ADME, organism-based; set-up: dose 25 mg/kg, route oral; settings: in vivo; procedure, shortened: as §1
[14] = Bioavailability in Sprague-Dawley rat at 25 mg/kg, po; format: ADME, organism-based; settings: in vivo; procedure, shortened: as §1
[15] = target: Epidermal growth factor receptor (Homo sapiens, UniProt P00533)
[16] = target: Mitogen-activated protein kinase 8 (Homo sapiens, UniProt P45983); assay: Inhibition of Jnk1
[17] = target: Glycogen synthase kinase-3 beta (Homo sapiens, UniProt P49841); assay: Inhibition of GSKbeta
[18] = target: Tyrosine-protein kinase Lyn (Homo sapiens, UniProt P07948); assay: Inhibition of LYN
[19] = target: Tyrosine-protein kinase BTK (Homo sapiens, UniProt Q06187); assay: Inhibition of BTK
[20] = target: Protein kinase C theta type (Homo sapiens, UniProt Q04759); assay: Inhibition of PKCtheta
[21] = target: Tyrosine-protein kinase Lck (Homo sapiens, UniProt P06239); assay: Inhibition of LCK
Rattus norvegicus [22] = assay: Inhibition of TNFalpha production in Sprague-Dawley rat at 50 mg/kg, po administered 1 hr prior to LPS challenge after 1.5 hrs; format: functional
[23] = Plasma concentration in LPS challenged Sprague-Dawley rat at 50 mg/kg, po after 150 mins; format: ADME, organism-based; set-up: dose 50 mg/kg, route oral
[24] = Plasma concentration in LPS challenged Sprague-Dawley rat at 50 mg/kg, po after 1 hr; format: ADME, organism-based; set-up: dose 50 mg/kg, route oral

Sequence of Ribosomal protein S6 kinase beta-1 (P23443 whole entry): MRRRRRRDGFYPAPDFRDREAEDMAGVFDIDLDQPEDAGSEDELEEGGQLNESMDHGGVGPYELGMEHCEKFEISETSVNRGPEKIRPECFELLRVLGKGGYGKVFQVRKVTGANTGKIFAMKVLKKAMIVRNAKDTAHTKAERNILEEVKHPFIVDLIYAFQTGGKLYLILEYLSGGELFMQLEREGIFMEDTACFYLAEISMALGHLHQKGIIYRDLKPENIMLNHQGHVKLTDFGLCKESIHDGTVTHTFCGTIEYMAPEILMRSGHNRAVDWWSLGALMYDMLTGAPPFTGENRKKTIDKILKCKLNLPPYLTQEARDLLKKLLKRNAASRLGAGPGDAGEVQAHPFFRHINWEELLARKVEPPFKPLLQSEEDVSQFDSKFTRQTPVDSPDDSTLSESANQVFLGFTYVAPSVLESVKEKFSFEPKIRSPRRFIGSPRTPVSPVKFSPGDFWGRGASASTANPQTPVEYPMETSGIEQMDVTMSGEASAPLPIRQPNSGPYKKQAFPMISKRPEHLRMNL
Sequence of MAP kinase-activated protein kinase 2 (P49137 whole entry): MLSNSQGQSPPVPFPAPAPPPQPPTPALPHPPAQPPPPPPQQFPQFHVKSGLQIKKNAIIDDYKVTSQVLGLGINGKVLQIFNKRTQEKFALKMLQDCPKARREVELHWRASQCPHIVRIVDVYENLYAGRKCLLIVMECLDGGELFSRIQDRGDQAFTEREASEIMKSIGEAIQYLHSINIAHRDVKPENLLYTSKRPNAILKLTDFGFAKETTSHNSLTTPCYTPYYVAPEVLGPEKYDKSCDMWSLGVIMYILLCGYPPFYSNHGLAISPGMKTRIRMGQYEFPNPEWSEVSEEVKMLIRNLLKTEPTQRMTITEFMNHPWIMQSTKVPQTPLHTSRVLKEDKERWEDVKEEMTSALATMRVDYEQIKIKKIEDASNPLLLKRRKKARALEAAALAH
Sequence of Epidermal growth factor receptor (P00533 whole entry): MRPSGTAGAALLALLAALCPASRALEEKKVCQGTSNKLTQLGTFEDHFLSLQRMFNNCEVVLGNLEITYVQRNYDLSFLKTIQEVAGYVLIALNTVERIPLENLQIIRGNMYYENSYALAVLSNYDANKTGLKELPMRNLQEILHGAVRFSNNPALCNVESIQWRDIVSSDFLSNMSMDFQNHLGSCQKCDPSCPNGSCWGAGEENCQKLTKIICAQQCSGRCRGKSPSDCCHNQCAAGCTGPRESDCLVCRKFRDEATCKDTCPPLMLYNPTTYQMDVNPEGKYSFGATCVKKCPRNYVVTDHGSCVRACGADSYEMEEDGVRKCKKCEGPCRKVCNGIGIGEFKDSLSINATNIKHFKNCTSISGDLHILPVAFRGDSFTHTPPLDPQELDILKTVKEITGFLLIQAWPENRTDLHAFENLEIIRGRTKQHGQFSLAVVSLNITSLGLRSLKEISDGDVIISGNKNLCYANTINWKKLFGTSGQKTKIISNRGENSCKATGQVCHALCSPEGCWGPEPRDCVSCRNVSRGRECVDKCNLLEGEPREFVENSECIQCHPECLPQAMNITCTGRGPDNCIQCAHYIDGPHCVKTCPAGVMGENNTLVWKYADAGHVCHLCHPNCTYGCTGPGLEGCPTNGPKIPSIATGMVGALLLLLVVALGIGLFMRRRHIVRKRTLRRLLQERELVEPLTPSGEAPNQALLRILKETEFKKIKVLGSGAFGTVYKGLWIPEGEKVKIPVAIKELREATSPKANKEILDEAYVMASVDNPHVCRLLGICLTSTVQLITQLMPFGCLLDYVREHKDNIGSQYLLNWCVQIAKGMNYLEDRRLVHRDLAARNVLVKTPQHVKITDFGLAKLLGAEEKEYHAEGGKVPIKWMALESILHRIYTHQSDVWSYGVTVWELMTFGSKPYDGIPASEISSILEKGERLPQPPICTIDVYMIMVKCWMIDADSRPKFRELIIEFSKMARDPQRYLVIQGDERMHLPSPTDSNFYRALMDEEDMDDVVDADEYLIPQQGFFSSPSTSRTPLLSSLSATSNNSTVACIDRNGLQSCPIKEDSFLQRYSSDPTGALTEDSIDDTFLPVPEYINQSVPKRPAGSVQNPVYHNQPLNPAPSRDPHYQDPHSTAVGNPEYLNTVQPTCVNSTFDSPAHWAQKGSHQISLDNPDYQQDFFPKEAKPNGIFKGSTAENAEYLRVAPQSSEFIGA
Sequence of Mitogen-activated protein kinase 14 (Q16539 whole entry): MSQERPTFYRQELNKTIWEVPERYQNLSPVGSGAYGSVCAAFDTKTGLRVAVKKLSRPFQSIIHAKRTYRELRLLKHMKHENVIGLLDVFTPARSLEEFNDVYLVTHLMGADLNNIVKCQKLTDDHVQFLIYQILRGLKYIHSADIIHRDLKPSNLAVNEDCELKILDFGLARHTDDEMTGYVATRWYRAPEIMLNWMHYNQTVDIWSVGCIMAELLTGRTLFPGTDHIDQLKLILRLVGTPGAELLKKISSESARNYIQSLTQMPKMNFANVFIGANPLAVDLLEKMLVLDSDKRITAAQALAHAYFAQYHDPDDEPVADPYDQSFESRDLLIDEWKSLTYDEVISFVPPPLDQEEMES
Sequence of Cytochrome P450 3A4 (P08684 whole entry): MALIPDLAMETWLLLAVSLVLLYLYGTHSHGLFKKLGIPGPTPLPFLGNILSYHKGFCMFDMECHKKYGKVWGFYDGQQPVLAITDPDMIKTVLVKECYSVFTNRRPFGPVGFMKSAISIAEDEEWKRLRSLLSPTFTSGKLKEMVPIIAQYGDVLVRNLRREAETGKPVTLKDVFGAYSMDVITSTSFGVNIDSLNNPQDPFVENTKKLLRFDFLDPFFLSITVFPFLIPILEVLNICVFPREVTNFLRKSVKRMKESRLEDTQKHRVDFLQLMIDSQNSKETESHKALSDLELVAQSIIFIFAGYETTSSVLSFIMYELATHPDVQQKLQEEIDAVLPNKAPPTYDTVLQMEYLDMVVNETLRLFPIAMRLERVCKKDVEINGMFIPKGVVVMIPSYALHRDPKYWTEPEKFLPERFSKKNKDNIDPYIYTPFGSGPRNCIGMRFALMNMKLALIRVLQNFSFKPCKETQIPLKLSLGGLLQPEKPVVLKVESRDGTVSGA
Sequence of Mitogen-activated protein kinase kinase kinase 8 (P41279 whole entry): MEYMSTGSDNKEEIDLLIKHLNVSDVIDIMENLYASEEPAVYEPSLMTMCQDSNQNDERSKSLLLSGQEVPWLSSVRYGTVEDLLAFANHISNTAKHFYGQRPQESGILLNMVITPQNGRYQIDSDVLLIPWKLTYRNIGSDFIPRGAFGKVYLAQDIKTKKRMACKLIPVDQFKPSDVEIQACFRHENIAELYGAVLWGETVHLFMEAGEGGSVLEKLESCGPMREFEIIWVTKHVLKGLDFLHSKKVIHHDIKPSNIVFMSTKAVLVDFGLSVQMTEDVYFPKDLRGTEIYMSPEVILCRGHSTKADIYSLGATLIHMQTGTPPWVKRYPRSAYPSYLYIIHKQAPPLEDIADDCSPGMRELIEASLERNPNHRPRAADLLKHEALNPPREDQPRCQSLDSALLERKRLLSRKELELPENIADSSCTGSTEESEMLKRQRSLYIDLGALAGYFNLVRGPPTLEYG
Sequence of Proto-oncogene tyrosine-protein kinase Src (P12931 2-536 limits assumed): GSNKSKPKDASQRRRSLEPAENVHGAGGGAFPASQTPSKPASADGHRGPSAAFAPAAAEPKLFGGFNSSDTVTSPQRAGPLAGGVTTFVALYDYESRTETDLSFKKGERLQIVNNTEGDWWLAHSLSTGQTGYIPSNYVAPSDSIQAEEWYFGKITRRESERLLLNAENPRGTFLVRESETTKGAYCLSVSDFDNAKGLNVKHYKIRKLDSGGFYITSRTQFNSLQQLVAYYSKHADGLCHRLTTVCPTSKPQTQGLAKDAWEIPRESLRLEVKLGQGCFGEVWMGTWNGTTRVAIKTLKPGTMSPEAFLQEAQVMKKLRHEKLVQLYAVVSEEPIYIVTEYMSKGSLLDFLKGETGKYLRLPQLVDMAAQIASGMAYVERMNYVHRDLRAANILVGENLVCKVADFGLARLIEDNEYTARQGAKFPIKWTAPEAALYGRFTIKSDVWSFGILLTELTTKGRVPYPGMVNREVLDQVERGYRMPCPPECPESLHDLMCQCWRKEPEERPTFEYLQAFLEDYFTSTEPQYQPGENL

For `COC(=O)c1[nH]cnc1CNc1cc(Br)c2ncc(C#N)c(Nc3ccc(F)c(Cl)c3)c2c1`, the Inhibitory concentration (Monocyte) was 2000 nM and the Activity (Blood) was >20 µM.

With `N#Cc1cnc2c(Br)cc(NC(=O)Cc3cnc[nH]3)cc2c1Nc1ccc(F)c(Cl)c1` the IC50 [1] was > 5000 nM.

Compound `CN(C)CCCc1[nH]cnc1CNc1cc(Cl)c2ncc(C#N)c(Nc3ccc(F)c(Cl)c3)c2c1` has an Activity (Blood) of 15.2 µM.

In the case of `Cn1nccc1CNc1cc(Br)c2ncc(C#N)c(Nc3ccc(F)c(Cl)c3)c2c1`, the Inhibitory concentration (Monocyte) is reported as 665 nM and the Activity (Blood) is reported as >20 µM.

For `CCCc1[nH]cnc1CNc1cc(Cl)c2ncc(C#N)c(Nc3ccc(F)c(Cl)c3)c2c1`, the Inhibitory concentration (Monocyte) was 220 nM, the Activity (Blood) was 5.6 µM and the IC50 [2] was > 40 µM. For the same compound, the IC50 [3] was > 40 µM, the IC50 [4] was 76.1 µM and the IC50 [5] was 62.7 µM. The IC50 [6] was > 40 µM, the IC50 [7] was 18.8 µM and the clearance [8] was > 100 mL/min/kg. The Vd [9] was 12.2 L/kg, the half-life [10] was 72 min and the Papp [11] was < 5 ×10⁻⁶ cm/s. The IC50 (Cytochrome P450 3A4) was 16 µM, the IC50 (CaM kinase II) was > 40 µM and the solubility (physchem) was < 10 µg/mL.

With `N#Cc1cnc2c(Br)cc(NCc3cn[nH]n3)cc2c1Nc1ccc(F)c(Cl)c1` the Inhibitory concentration (Monocyte) was 74 nM, the Activity (Blood) was 3.5 µM and the IC50 [3] was > 100 µM. The IC50 [4] was > 100 µM, the IC50 [7] was > 100 µM and the clearance [8] was 29 mL/min/kg. For the same compound, the Vd [9] was 2.7 L/kg, the half-life [10] was 192 min and the AUC/dose (Rattus norvegicus [12]) was < 10 ng·kg·h/mg/mL. For the same compound, the half-life [13] was 234 min, the bioavailability [14] was 2% and the Papp [11] was < 5 ×10⁻⁶ cm/s. The solubility (physchem) was < 10 µg/mL.

For `N#Cc1cnc2c(Cl)cc(NCc3cccc[n+]3[O-])cc2c1Nc1ccc(F)c(Cl)c1`, the Inhibitory concentration (Monocyte) was 1500 nM, the Activity (Blood) was 11.4 µM and the IC50 [2] was > 40 µM. The IC50 [3] was > 40 µM, the IC50 [4] was > 40 µM and the IC50 [5] was 40.1 µM. For the same compound, the IC50 [6] was > 40 µM, the IC50 [7] was > 40 µM and the clearance [8] was 38 mL/min/kg. The Vd [9] was 1.6 L/kg, the half-life [10] was 48 min and the AUC/dose (Rattus norvegicus [12]) was < 10 ng·kg·h/mg/mL. The half-life [13] was 252 min, the bioavailability [14] was < 1% and the Papp [11] was < 5 ×10⁻⁶ cm/s. The IC50 [15] was 2.9 µM, the IC50 (Cytochrome P450 3A4) was 18 µM and the IC50 (CaM kinase II) was > 40 µM. The solubility (physchem) was < 10 µg/mL.

In the case of `CS(=O)(=O)CCn1cnc(CNc2cc(Br)c3ncc(C#N)c(Nc4ccc(F)c(Cl)c4)c3c2)c1`, the Inhibitory concentration (Monocyte) is reported as 1000 nM and the Activity (Blood) is reported as >20 µM.

With `N#Cc1cnc2c(Br)cc(NCc3c[nH]cn3)cc2c1Nc1ccc(F)c(Cl)c1` the IC50 [1] was 10 nM, the Inhibitory concentration (Monocyte) was 370 nM and the Activity (Blood) was >10 µM. The IC50 [15] was 3.3 µM and the solubility (physchem) was 2 µg/mL (≈ 4.24 µM).

With `N#Cc1cnc2c(C(F)(F)F)cc(NCc3c[nH]cn3)cc2c1Nc1ccc(F)c(Cl)c1` the IC50 [1] was 160 nM, the Inhibitory concentration (Monocyte) was 600 nM and the Activity (Blood) was >10 µM. The IC50 [15] was > 20 µM.

For `N#Cc1cnc2c(Br)cc(NCc3cn(CCN4CCOCC4)cn3)cc2c1Nc1ccc(F)c(Cl)c1`, the Inhibitory concentration (Monocyte) was 430 nM, the Activity (Blood) was 8.95 µM and the solubility (physchem) was 69 µg/mL (≈ 118 µM).

For `Cn1cnc(CNc2cc(Br)c3ncc(C#N)c(Nc4ccc(F)c(Cl)c4)c3c2)c1`, the Inhibitory concentration (Monocyte) was 670 nM, the Activity (Blood) was 6.3 µM and the IC50 [2] was > 40 µM. For the same compound, the IC50 [3] was > 40 µM, the IC50 [4] was > 100 µM and the IC50 [5] was 87.1 µM. For the same compound, the IC50 [6] was > 40 µM, the IC50 [7] was 83.1 µM and the IC50 [16] was 31 µM. The IC50 [17] was > 10 µM, the IC50 [18] was > 30 µM and the IC50 [19] was > 10 µM. The IC50 [20] was > 50 µM, the IC50 [21] was 4.5 µM and the clearance [8] was 50 mL/min/kg. The Vd [9] was 14.1 L/kg, the half-life [10] was 300 min and the AUC/dose (Rattus norvegicus [12]) was 142 ng·kg·h/mg/mL. The half-life [13] was 240 min, the bioavailability [14] was 42% and the Papp [11] was < 5 ×10⁻⁶ cm/s. It also gave an inhibition in vivo at 50 mg/kg (Rattus norvegicus [22]) of 50%, a concentration at 2.5 h [23] of 550 nM and a concentration at 1 h [24] of 1100 nM. The IC50 (Cytochrome P450 3A4) was 15 µM and the solubility (physchem) was < 10 µg/mL.

For `CN(C)C(=O)c1cc(NCc2c[nH]cn2)cc2c(Nc3ccc(F)c(Cl)c3)c(C#N)cnc12`, the Inhibitory concentration (Monocyte) was >1000 nM, the Activity (Blood) was >10 µM and the IC50 [15] was > 20 µM.

For `N#Cc1cnc2c(Cl)cc(NCc3cccnc3)cc2c1Nc1ccc(F)c(Cl)c1`, the Inhibitory concentration (Monocyte) was >1000 nM, the Activity (Blood) was 20 µM and the IC50 [15] was > 5 µM.

In the case of `N#Cc1cnc2c(Cl)cc(NCc3cccc(N4CCOCC4)n3)cc2c1Nc1ccc(F)c(Cl)c1`, the IC50 [1] is reported as 350 nM.
